Test results from ChEMBL document CHEMBL3994673, “Design and Synthesis of Potent and Selective PIM Kinase Inhibitors by Targeting Unique Structure of ATP-Binding Pocket” (ACS Med Chem Lett, 2017).
≈ marks a conversion by molar mass, not a printed value.

Key:
[1] = biological target: T1, Serine/threonine-protein kinase pim-2 (Homo sapiens, UniProt Q9P1W9); test: Inhibition of full length recombinant human N-terminal GST-tagged PIM2 (1 to 311 residues) expressed in baculovirus infected sf21 cells using S6K2 peptide as substrate by electrophoretic mobility shift assay
Target sequence in this assay (Q9P1W9 whole entry, the tested form may be a part): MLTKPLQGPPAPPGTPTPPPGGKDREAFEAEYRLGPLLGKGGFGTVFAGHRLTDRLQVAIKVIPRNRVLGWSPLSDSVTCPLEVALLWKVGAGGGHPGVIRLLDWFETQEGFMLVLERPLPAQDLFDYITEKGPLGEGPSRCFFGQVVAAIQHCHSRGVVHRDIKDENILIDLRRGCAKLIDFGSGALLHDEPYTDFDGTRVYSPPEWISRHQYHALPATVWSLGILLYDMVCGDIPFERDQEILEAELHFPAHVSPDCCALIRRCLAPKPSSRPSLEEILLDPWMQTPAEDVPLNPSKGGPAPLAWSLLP

[2] = biological target: Death-associated protein kinase 1 (Homo sapiens) (UniProt P53355); test: Inhibition of recombinant human N-terminal GST-tagged DAPK1 catalytic domain (1 to 289 residues) expressed in baculovirus infected sf21 cells at 200 nM using DAPK1tide as substrate by electrophoretic mobility shift assay relative to control
Outline: (§1)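 Single-point screen of a 52-kinase panel with compound at 200 nM, read as % inhibition of each kinase; run by a contract lab (Carna Biosciences).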

[3] = Stability in human liver microsomes assessed as parent compound remaining at 1 uM after 1 hr; format: ADME, microsome; details: read-out: Stability
Outline: (§2)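 Compound at 1 μM incubated with liver microsomes (0.3 mg/mL protein) at 37 °C for 1 h; value is percent of parent remaining. Performed by a contract lab (Cerep).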

[4] = biological target: Protein kinase C alpha type (Homo sapiens) (UniProt P17252); test: Inhibition of full length recombinant human N-terminal GST-tagged PKCalpha (1 to 672 residues) expressed in baculovirus infected sf21 cells at 200 nM using PKC peptide as substrate by electrophoretic mobility shift assay relative to control; outline: as §1
[5] = biological target: Serine/threonine-protein kinase pim-1 (Homo sapiens, UniProt P11309); test: Inhibition of PIM1 (unknown origin) using 5-FAM-RSRHSSYPAGT-CONH2 as substrate after 2 hrs by electrophoretic mobility shift assay
[6] = Aqueous solubility of the compound in pH 7.4 PBS by HPLC-UV method; format: physicochemical
Outline: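 Tested in PBS pH 7.4 with a final DMSO concentration of 2%; performed by a contract lab (Cerep).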

[7] = Stability in mouse liver microsomes assessed as parent compound remaining at 1 uM after 1 hr; format: ADME, microsome; details: read-out: Stability; outline: as §2
hERG (KCNH2) = hERG (KCNH2) (Homo sapiens, UniProt Q12809); test: Inhibition of human ERG expressed in CHO cells at 10 uM by patch clamp method relative to control; format: cell-based; details: CHO cells expressing human ERG
Outline: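 hERG block measured by patch clamp with compound at 10 μM; performed by a contract lab (Cerep).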

[8] = biological target: Rho-associated protein kinase 1 (Homo sapiens) (UniProt Q13464); test: Inhibition of recombinant human N-terminal GST-tagged ROCK1 catalytic domain (1 to 477 residues) expressed in baculovirus infected sf21 cells at 200 nM using LIMKtide as substrate by electrophoretic mobility shift assay relative to control; outline: as §1
[9] = biological target: T1, Serine/threonine-protein kinase pim-2; test: Inhibition of full length recombinant human N-terminal GST-tagged PIM2 (1 to 311 residues) expressed in baculovirus infected sf21 cells at 200 nM using S6K2 peptide as substrate by electrophoretic mobility shift assay relative to control; outline: as §1
Target sequence in this assay (Q9P1W9 whole entry, looked up, the tested form may be a part): as the sequence (Q9P1W9 whole entry, the tested form may be a part) above

[10] = Permeability in human Caco2 cells at 10 uM; format: ADME, cell-based; details: Caco-2, read-out: permeability
Outline: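 Caco-2 monolayer permeability measured with compound at 10 μM, reported in units of 10–6 cm/s; performed by a contract lab (Cerep).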

[11] = biological target: T2, Serine/threonine-protein kinase D2 (Homo sapiens) (UniProt Q9BZL6); test: Inhibition of full length recombinant human N-terminal GST-tagged PKD2 (1 to 878 end residues) expressed in baculovirus infected sf21 cells at 200 nM using GS peptide as substrate by electrophoretic mobility shift assay relative to control; outline: as §1
T2 sequence (whole entry): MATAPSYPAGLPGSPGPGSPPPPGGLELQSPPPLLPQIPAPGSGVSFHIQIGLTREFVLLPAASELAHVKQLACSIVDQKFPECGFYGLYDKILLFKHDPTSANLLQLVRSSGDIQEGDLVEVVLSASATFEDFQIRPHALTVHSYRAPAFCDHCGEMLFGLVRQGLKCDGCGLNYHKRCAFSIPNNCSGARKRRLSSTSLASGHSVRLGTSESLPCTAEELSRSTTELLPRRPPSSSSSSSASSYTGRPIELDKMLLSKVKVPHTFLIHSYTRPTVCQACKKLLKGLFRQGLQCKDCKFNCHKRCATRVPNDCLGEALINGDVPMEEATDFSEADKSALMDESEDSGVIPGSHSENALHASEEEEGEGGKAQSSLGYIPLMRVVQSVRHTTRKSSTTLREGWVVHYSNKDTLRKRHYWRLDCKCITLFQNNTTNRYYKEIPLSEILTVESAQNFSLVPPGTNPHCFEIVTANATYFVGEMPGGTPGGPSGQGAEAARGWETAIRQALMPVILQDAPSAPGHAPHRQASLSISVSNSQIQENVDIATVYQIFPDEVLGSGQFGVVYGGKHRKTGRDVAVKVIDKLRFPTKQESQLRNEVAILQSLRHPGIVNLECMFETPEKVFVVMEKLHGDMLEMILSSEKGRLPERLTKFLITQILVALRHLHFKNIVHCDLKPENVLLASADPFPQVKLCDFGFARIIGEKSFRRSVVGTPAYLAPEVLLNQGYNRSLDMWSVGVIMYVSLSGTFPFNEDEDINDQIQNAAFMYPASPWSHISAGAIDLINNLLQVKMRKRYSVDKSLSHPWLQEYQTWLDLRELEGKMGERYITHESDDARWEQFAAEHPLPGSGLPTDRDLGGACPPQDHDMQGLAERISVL

[12] = biological target: Platelet-derived growth factor receptor alpha (Homo sapiens) (UniProt P16234); test: Inhibition of recombinant human N-terminal GST-tagged PDGFRalpha cytoplasmic domain (550 to 1089 end residues) expressed in baculovirus infected sf21 cells at 200 nM using CSKtide as substrate by electrophoretic mobility shift assay relative to control; outline: as §1

Death-associated protein kinase 1 (Homo sapiens), sequence (P53355 whole entry, looked up, the tested form may be a part): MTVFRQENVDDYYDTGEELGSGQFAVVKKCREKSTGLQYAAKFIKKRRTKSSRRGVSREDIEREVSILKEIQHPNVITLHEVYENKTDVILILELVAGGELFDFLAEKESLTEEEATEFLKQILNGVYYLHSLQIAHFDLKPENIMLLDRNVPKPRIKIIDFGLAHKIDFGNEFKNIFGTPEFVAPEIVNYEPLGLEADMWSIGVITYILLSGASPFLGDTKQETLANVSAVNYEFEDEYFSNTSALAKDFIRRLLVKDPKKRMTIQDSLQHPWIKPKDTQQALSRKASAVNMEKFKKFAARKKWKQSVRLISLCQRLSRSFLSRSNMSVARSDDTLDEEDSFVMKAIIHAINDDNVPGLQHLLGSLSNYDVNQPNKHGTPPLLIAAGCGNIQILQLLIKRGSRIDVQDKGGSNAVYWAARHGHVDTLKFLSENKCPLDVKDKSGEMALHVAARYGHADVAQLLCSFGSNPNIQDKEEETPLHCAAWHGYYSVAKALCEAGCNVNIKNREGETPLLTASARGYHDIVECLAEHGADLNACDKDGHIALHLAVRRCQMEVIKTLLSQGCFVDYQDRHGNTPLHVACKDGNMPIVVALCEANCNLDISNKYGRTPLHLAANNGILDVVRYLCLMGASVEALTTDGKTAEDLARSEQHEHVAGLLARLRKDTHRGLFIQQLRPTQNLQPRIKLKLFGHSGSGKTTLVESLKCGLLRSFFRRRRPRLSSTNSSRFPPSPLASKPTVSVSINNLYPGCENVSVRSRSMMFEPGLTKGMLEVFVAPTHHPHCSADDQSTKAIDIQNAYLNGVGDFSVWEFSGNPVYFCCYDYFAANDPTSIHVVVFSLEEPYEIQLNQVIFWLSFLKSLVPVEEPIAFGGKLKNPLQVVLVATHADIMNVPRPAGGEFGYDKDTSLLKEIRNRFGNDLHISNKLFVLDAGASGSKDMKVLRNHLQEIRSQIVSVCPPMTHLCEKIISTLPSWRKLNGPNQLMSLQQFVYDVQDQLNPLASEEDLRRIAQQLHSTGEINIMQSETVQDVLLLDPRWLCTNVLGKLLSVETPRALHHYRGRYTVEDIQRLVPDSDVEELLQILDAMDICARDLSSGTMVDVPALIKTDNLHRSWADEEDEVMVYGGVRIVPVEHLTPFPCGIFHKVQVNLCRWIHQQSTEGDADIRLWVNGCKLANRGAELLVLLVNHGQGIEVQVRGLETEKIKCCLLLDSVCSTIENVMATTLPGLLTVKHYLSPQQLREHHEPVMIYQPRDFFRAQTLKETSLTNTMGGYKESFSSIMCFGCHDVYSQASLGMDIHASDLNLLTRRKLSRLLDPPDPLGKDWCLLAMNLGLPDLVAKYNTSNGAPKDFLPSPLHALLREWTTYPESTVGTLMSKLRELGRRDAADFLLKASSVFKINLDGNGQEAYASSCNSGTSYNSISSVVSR
Serine/threonine-protein kinase pim-1, sequence (P11309 whole entry): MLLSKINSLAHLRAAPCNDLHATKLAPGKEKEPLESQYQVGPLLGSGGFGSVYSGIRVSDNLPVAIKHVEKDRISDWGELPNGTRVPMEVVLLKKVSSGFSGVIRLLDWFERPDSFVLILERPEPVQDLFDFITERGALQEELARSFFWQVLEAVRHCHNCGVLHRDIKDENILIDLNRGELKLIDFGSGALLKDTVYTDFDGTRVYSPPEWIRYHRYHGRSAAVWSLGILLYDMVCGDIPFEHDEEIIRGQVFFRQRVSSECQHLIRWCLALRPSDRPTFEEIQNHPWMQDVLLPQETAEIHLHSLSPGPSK
Rho-associated protein kinase 1 (Homo sapiens), sequence (Q13464 2-1354 limits assumed): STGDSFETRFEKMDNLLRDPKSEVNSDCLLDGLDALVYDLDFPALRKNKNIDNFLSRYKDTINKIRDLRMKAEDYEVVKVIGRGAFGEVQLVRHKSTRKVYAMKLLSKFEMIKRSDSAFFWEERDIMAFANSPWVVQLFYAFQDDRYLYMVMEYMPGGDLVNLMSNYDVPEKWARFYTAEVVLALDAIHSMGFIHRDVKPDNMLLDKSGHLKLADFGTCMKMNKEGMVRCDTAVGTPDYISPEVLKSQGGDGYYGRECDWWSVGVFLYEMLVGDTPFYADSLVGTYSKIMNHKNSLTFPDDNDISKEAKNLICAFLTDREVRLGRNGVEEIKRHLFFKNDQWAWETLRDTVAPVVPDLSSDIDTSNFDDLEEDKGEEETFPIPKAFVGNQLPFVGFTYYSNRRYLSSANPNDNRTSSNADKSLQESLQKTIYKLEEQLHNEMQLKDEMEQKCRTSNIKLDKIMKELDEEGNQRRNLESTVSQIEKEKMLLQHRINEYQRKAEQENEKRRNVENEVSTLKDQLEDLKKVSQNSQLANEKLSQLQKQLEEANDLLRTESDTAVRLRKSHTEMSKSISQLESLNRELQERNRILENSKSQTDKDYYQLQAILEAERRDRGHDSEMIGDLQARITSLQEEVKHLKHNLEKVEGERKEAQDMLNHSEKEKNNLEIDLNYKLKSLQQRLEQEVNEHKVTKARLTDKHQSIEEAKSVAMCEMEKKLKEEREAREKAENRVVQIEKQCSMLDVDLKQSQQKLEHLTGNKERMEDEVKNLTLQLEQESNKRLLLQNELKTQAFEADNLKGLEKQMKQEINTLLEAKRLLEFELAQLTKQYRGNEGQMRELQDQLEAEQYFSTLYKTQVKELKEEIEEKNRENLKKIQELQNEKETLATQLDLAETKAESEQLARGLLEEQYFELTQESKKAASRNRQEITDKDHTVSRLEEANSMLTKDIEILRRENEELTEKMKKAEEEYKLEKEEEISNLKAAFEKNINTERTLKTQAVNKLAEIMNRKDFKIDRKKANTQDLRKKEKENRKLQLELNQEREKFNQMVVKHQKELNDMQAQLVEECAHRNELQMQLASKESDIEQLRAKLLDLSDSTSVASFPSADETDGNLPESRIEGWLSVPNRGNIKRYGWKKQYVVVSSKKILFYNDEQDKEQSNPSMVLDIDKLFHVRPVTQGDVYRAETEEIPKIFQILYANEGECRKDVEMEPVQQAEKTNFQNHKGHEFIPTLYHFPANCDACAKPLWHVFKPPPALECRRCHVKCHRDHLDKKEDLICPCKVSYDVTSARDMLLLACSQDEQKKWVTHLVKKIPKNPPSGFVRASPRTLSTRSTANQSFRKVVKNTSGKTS

Structure (SMILES) | IC50 [1] | inhibition [2] | IC50 [5] | inhibition [8] | other results
COc1ccc2c(c1CN1CCNCC1)O/C(=C\c1c[nH]c3nc(C)ccc13)C2=O | 300 nM | 91% | 0.64 nM | 50% | remaining at 1 h, 1 µM [3]: 74%; inhibition [4]: 10%; solubility [6]: 130 µM (≈ 52.6 µg/mL); remaining at 1 h, 1 µM [7]: 69%; inhibition at 10 µM (hERG (KCNH2)): 14%; inhibition [9]: 25%; Papp at 10 µM [10]: 0.13 ×10⁻⁶ cm/s
O=C1/C(=C/c2c[nH]c3nc(F)ccc23)Oc2c1ccc(O)c2CN1CCNCC1 |  |  | 1.8 nM |  | 
CCc1ccc2c(/C=C3\Oc4c(ccc(OC)c4CN4CCNCC4)C3=O)c[nH]c2n1 | 290 nM | 77% | 1.1 nM | 50% | inhibition [4]: 10%; inhibition [11]: 90%; inhibition [9]: 23%
COc1ccc2c(c1CN1CCNCC1)O/C(=C\c1n[nH]c3ccccc13)C2=O |  |  |  |  | remaining at 1 h, 1 µM [3]: 68%; remaining at 1 h, 1 µM [7]: 83%; Papp at 10 µM [10]: 0.89 ×10⁻⁶ cm/s
COc1ccc2c(c1CN1CCNCC1)O/C(=C\c1c[nH]c3nc(-c4ccccc4)ccc13)C2=O |  |  | 16 nM |  | 
CCCc1ccc2c(/C=C3\Oc4c(ccc(OC)c4CN4CCNCC4)C3=O)c[nH]c2n1 |  |  | 4.5 nM |  | 
O=C1/C(=C/c2c[nH]c3ncccc23)Oc2c1ccc(O)c2CN1CCNCC1 | 420 nM |  | 2 nM |  | 
COc1ccc2c(c1CN1CCNCC1)O/C(=C\c1c[nH]c3nc(F)ccc13)C2=O |  | 97% | 0.28 nM | 94% | inhibition [11]: 59%; inhibition [12]: 79%
